Test [1] concerns the target Dual specificity tyrosine-phosphorylation-regulated kinase 2 (Homo sapiens) (UniProt Q92630). The test is described as follows: Inhibition of recombinant human N-terminal GST-tagged DYRK2 (3 to 528 residues) expressed in Escherichia coli assessed as remaining activity at 1 uM using KKISGRLSPIMTEQ as substrate incubated for 30 mins in presence of [gamma-33P]ATP by filter binding method relative to control. In a few lines: (§1)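 Run robotically for 30 min at 21 °C under linear conditions. Compound at 1 or 10 µM. Percentage activity remaining versus control without compound, triplicate mean ± S.D.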

Test [2] deals with Dual specificity tyrosine-phosphorylation-regulated kinase 3 (Homo sapiens) (UniProt O43781). The test can be described thus: Inhibition of recombinant human N-terminal GST-tagged DYRK3 (1 to 588 residues) expressed in Escherichia coli assessed as remaining activity at 1 uM using KKISGRLSPIMTEQ as substrate incubated for 30 mins in presence of [gamma-33P]ATP by filter binding method relative to control. An outline of the steps:
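Radiometric kinase panel run robotically at 21 °C for 30 min, linear in time and enzyme. […] Activity expressed as percentage of control without inhibitor; triplicate determinations.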

In test [3] the target is Serine/threonine-protein kinase pim-1 (Homo sapiens) (UniProt P11309). The test can be described thus: Inhibition of recombinant human N-terminal His6-tagged PIM1 (2 to 313 residues) expressed in baculovirus infected Sf21 cells assessed as remaining activity at 1 uM using RSRHSSYPAGT as substrate incubated for 30 mins in presence of [gamma-33P]ATP by filter binding method relative to control. An outline of the steps: (§2)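 Incubations ran robotically for 30 min at room temperature (21 °C) under linear conditions. Results are percent activity remaining versus controls without compound, as the mean of triplicates ± S.D.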

The target of test [4] is Tyrosine-protein kinase CSK (Homo sapiens) (UniProt P41240). The test is described as follows: Inhibition of recombinant human N-terminal GST-tagged CSK (1 to 450 residues) expressed in Escherichia coli assessed as remaining activity at 10 uM Cdc2 peptide as substrate incubated for 30 mins in presence of [gamma-33P]ATP by filter binding method relative to control. An outline of the steps: as §2

Test [5] concerns the target Dual specificity tyrosine-phosphorylation-regulated kinase 2 (Homo sapiens) (UniProt Q92630). The test is described as follows: Inhibition of recombinant human N-terminal GST-tagged DYRK2 (3 to 528 residues) expressed in Escherichia coli assessed as remaining activity at 10 uM using KKISGRLSPIMTEQ as substrate incubated for 30 mins in presence of [gamma-33P]ATP by filter binding method relative to control. An outline of the steps:
as §1

The target in test [6] is MAP kinase-activated protein kinase 2 (Homo sapiens) (UniProt P49137). The test can be described thus: Inhibition of recombinant human N-terminal GST/C-terminal Myc-tagged MAPKAPK2 (46 to 400 residues) expressed in Escherichia coli assessed as remaining activity at 10 uM using KKLNRTLSVA as substrate incubated for 30 mins in presence of [gamma-33P]ATP by filter binding method relative to control. In a few lines: as §2

Test [7] concerns the target Maternal embryonic leucine zipper kinase (Homo sapiens) (UniProt Q14680). The test can be described thus: Inhibition of recombinant human N-terminal GST/C-terminal His6-tagged MELK (2 to 651 residues) expressed in Escherichia coli assessed as remaining activity at 10 uM using KKLNRTLSFAEPG as substrate incubated for 30 mins in presence of [gamma-33P]ATP by filter binding method relative to control. An outline of the steps: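 Incubation was 30 min at room temperature (21 °C) under conditions linear with time and enzyme amount. Activity is reported as percent of control lacking compound, triplicate mean ± S.D.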

In test [8] the target is Ribosomal protein S6 kinase alpha-5 (Homo sapiens) (UniProt O75582). The test is described as follows: Inhibition of recombinant human His6-tagged MSK1 (2 to 802 residues) expressed in baculovirus infected Sf21 cells assessed as remaining activity at 10 uM using GRPRTSSFAEGKK as substrate incubated for 30 mins in presence of [gamma-33P]ATP by filter binding method relative to control. In a few lines:
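Robotic radiometric panel assay, 30 min at room temperature (21 °C), with 10 mM magnesium acetate. […] Compound at 1 or 10 µM. Residual activity expressed relative to compound-free control; triplicate average ± S.D.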

For test [9], the target named is Serine/threonine-protein kinase N2 (Homo sapiens) (UniProt Q16513). The test is described as follows: Inhibition of recombinant N-terminal His6/FLAG-tagged human PRK2 (501 to 984 residues) expressed in baculovirus infected Sf21 cells assessed as remaining activity at 10 uM using S6 peptide as substrate incubated for 30 mins in presence of [gamma-33P]ATP by filter binding method relative to control. In a few lines:
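Kinase panel run robotically at 21 °C for 30 min, linear in time and enzyme. […] Compound tested at 1 or 10 µM. Activity given as percentage of incubations without compound, mean of triplicates ± S.D.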

Test [10] addresses Vascular endothelial growth factor receptor 1 (Homo sapiens) (UniProt P17948). The test can be described thus: Inhibition of recombinant human N-terminal GST-tagged VEGFR1 (784 to 1338 residues) expressed in baculovirus infected Sf21 cells assessed as remaining activity at 10 uM using KKKSPGEYVNIEFG as substrate incubated for 30 mins in presence of [gamma-33P]ATP by filter binding assay relative to control. In a few lines:
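Panel assays were run for 30 min at 21 °C, within the linear range for time and enzyme. […] Results are percent activity remaining relative to compound-free control, averaged from triplicate ± S.D.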

The species entered for another test is Homo sapiens. The test is described as follows: Inhibition of choline kinase (unknown origin) assessed as remaining activity at 10 uM using choline as substrate incubated for 30 mins in presence of ATP by Kinase Glo assay relative to control. An outline of the steps: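 Choline kinase assayed with 1 mM choline, 1 μM ATP in 25 mM glycine/NaOH pH 8.5, 67 mM KCl, 5 mM MgCl2, 1 mM DTT, 30 min at room temperature. Stopped with Kinase-Glo Plus, luminescence read after 10 min. Activity relative to control, triplicate.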

Test [11] concerns the target Mitogen-activated protein kinase; ERK1/ERK2 (Homo sapiens) (UniProt P27361+P28482). The test is described as follows: Inhibition of ERK1/2 in serum starved/PMA-stimulated HEK293 cells assessed as reduction in RSK phosphorylation at S227 residues at 1 uM incubated for 30 mins by immunoblot analysis. The class given is cell-based.
Test [12] has as its target Serine/threonine-protein kinase mTOR (Mus musculus) (UniProt Q9JLN9). The test is described as follows: Inhibition of mTOR in MEF cells assessed as reduction in 4E-BP1 phosphorylation at S65 residues at 1 uM incubated for 30 mins by immunoblot analysis. The class given is cell-based. An outline of the steps:
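HEK-293 cells or MEFs cultured in 10% serum and treated 30 min with inhibitor. Lysed in Tris lysis buffer. Lysates immunoblotted for 4E-BP1 phosphorylated at Thr37/Thr46 and Ser65, with mobility shift noted. Three experiments.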

The target of a further test is mTORC1 (Homo sapiens) (UniProt P42345+Q8N122+Q9BVC4). Conditions: HEK293, dose 30.0 nM, time 30.0 min.
The target of test [13] is T1, mTORC2 (Homo sapiens) (UniProt P42345+Q6R327+Q9BVC4+Q9BPZ7). Conditions: HEK293, dose 30-1000 nM, time 30.0 min.
Test [14] deals with T1, mTORC2 (Homo sapiens). Conditions: HEK293, dose 30-1000 nM, time 30.0 min. The source holds these as a separate data set.

Activity calls are given as the source filed them. The rule behind the calls is not given here.

Take `COc1ccc(-c2ccc3c(N4CCOCC4)nc(N4C[C@@H](C)O[C@@H](C)C4)nc3n2)cc1CO` [Ku-0063794]: the Activity in test [1] came out at 92%; in test [2], 88%; in [3] it was 89%; in test [4] it was 99%; in test [5] it was 96%; in [6], 81%. In addition, the Activity in [7] turned out to be 72%; in test [8], 117%; in test [9], 105%; in test [10], 92%; in the test listed under Homo sapiens it was 102%. In addition, the inhibition result in test [11] is “inactive”. Further, the inhibition result (in test [12]; at mTORC1 (Homo sapiens); on mTORC2 (Homo sapiens) [13]) was “Active” each time. Besides, the inhibition result on mTORC2 (Homo sapiens) [14] was “Dose-Dependent Effect”.

(Values after ChEMBL document CHEMBL5678799 (Biochem J, 2009).)
